Calls of active or inactive are those of the source. The rule behind the calls is not given here. Peptide text beside a SMILES is read from it. * marks the point of attachment. Cbz = O=C(OCc1ccccc1)*
Tests used:
[1] = target: Acetylcholinesterase (Homo sapiens, UniProt P22303); test: Inhibition of human AChE using acetylthiocholine iodide as substrate after 5 mins by DTNB method
[2] = target: Cholinesterase (Equus caballus, UniProt P81908); test: Inhibition of equine BuChE using butyrylthiocholine iodide as substrate after 5 mins by DTNB method
[3] = Selectivity ratio of IC50 for human AChE to IC50 for equine BuChE
[4] = target: T1, Beta-secretase 1 (Homo sapiens, UniProt P56817); test: Inhibition of BACE1
[5] = Inhibition of self-induced amyloid beta (1 to 40) aggregation at 100 uM after 24 hrs by thioflavin T-based fluorescence analysis
Summary of the method: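 Aβ1-40 peptide aggregating on its own, without hAChE, with test compound at 100 μM. Aggregation read by thioflavin T fluorescence and expressed as % inhibition. Reported as the mean of two separate experiments (n = 4), with deviation from the mean under 10% of the mean value.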

[6] = target: T1, Beta-secretase 1; test: Inhibition of BACE1 at 10 uM
[7] = Inhibition of amyloid beta (1 to 40) fibril formation at 10 uM coincubated with amyloid beta (1 to 40) peptide after 72 hrs by transmission electron microscopic analysis
[8] = Induction of disassembly of preformed amyloid beta (1 to 40) fibrils assessed as disaggregated fibrils at 10 uM after 3 days by transmission electron microscopic analysis
Summary of the method: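 Aβ1-40 fibrils were preformed over a three-day pre-fibrillization period. Compound was then incubated with the fibrils at 10 μM, and fibril morphology and disassembly were examined by transmission electron microscopy.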

[9] = Cytotoxicity against human SH-SY5Y cells assessed as cell viability at 40 uM after 24 hrs by MTT assay; assay type: cell-based; settings: read-out: Activity

T1 sequence (P56817 whole entry): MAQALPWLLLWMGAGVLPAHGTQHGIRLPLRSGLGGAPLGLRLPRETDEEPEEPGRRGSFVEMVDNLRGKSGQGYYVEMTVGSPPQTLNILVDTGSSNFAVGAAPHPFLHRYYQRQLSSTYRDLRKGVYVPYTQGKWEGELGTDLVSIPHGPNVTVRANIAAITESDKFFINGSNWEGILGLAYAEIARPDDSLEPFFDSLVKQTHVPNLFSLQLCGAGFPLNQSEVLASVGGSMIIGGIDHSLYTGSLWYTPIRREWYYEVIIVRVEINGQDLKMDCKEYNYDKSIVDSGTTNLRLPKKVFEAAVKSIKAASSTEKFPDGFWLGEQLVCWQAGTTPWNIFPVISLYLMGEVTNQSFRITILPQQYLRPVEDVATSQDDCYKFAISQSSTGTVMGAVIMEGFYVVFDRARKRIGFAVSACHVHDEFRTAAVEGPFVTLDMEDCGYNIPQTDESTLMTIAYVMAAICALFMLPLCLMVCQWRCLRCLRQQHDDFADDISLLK
Sequence of Cholinesterase (P81908 whole entry): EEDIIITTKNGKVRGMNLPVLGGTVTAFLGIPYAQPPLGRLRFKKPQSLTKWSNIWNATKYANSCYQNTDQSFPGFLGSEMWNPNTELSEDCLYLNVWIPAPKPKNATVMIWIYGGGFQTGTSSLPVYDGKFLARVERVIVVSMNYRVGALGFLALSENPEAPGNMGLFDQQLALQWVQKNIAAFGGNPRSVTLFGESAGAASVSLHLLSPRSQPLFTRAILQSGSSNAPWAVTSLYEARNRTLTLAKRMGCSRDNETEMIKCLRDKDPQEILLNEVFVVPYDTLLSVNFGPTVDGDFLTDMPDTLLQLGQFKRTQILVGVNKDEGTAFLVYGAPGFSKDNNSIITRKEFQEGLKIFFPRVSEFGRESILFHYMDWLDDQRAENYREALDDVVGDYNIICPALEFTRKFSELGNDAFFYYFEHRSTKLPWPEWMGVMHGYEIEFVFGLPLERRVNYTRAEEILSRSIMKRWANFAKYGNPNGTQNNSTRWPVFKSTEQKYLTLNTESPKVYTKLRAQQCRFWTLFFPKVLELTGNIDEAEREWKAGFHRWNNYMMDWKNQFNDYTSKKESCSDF
Sequence of Acetylcholinesterase (P22303 whole entry): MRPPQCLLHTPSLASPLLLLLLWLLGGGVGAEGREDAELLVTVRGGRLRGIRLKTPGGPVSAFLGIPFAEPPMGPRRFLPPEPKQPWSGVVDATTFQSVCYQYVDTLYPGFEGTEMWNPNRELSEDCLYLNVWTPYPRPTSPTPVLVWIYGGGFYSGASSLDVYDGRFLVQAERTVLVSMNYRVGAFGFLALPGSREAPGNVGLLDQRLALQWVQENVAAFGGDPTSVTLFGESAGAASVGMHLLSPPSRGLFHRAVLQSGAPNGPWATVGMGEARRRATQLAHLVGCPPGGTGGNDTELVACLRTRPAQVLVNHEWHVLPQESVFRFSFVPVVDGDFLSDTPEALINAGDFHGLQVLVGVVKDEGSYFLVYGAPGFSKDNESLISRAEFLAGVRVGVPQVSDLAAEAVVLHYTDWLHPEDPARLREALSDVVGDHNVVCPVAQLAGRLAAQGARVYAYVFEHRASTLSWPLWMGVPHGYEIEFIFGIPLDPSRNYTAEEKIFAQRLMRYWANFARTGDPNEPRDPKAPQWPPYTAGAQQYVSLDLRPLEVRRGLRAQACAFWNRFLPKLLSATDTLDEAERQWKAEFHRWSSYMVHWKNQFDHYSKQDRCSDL

SMILES | IC50 [1] [µM] | IC50 [2] [µM] | Ratio IC50 [3] | IC50 [4] [µM] | inhibition [5] | inhibition [6] [%] | inhibition [7] | inhibition [8] | viability at 24 h, 40 µM [9] [%]
c1ccc(CN2CCC(Nc3nccc(NCc4ccc5c(c4)OCO5)n3)CC2)cc1 | 12.6 | 3.9 | 3.2 | 1.4 | 18.6% | – | – | – | –
Brc1ccc(CNc2ccnc(NC3CCN(Cc4ccccc4)CC3)n2)cc1 | 9.9 | 4.1 | 2.4 | – | 48.4% | 33 | Active | Active | –
Clc1ccccc1CNc1ccnc(NC2CCN(Cc3ccccc3)CC2)n1 | 7.7 | 2.4 | 3.2 | 1.7 | 42.2% | – | – | – | –
Clc1cccc(CNc2ccnc(NC3CCN(Cc4ccccc4)CC3)n2)c1 | 7.7 | 2.5 | 3.1 | 0.6 | 39.9% | – | – | – | –
Cc1ccc(CNc2ccnc(NC3CCN(Cc4ccccc4)CC3)n2)cc1 | 12.9 | 2.5 | 5.2 | 11.1 | 21.9% | – | – | – | –
Clc1ccc(CNc2ccnc(NC3CCN(Cc4ccccc4)CC3)n2)cc1 | 8.8 | 2.8 | 3.1 | 3.2 | 42.6% | – | Active | Active | –
COc1ccc2c3c1O[C@H]1C[C@@H](O)C=C[C@@]31CCN(C)C2 | – | – | – | – | 48% | – | Active | – | –
COc1cc(CNc2ccnc(NC3CCN(Cc4ccccc4)CC3)n2)cc(OC)c1OC | 10.3 | 7.7 | 1.3 | 8.9 | inactive | – | – | – | –
COc1ccc(CNc2ccnc(NC3CCN(Cc4ccccc4)CC3)n2)cc1 | 9.4 | 4.9 | 1.9 | 0.6 | 18.2% | – | – | – | –
COc1ccc(CNc2ccnc(NC3CCN(Cc4ccccc4)CC3)n2)cc1OC | 9.9 | 11.4 | 0.9 | – | 17.4% | 34 | – | – | 81
CC(C)C[C@@H](C=O)NC(=O)[C@H](CC(C)C)NC(=O)[C@@H](NC(=O)OCc1ccccc1)C(C)C (Cbz-Val-Leu-Leu-aldehyde) | – | – | – | 14 | – | – | – | – | –
Fc1ccc(CNc2ccnc(NC3CCN(Cc4ccccc4)CC3)n2)cc1 | 7.7 | 2.2 | 3.5 | 0.7 | 29.8% | – | – | – | –

— ChEMBL document CHEMBL2046278, “Development and evaluation of multifunctional agents for potential treatment of Alzheimer's disease: application to a pyrimidine-2,4-diamine template” (Bioorg Med Chem Lett, 2012)
